{
  "source": "paper PMC6226330",
  "about": "(ACS Infectious Diseases, 2018)",
  "key": {"S. aureus [1]": {"test_system": "S. aureus", "assay": "In vitro uptake of 2-[18F]F-PABA by S. aureus", "format": "cell-based", "outline": "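Cells were incubated with 10 kBq/mL 2-[18F]F-PABA at 37 °C with rapid agitation, with graded PABA concentrations for blocking. Cells were then pelleted, washed three times in PBS, and gamma-counted. At least six replicates were run per point. Data were expressed as percentage or normalized to total protein (Bradford).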"}, "S. aureus (Newman) [2]": {"test_system": "S. aureus (Newman)", "assay": "Mouse S. aureus thigh infection model, PET and ex vivo biodistribution", "format": "in vivo"}, "S. aureus (Newman) [3]": {"test_system": "S. aureus (Newman)", "assay": "Rat triceps infection versus sterile inflammation model, PET/CT and ex vivo", "format": "in vivo", "conditions": "for infected triceps to inflamed triceps ratio: PET; for PET signal at infection site versus sterile inflammation: [18F]FDG PET, 60–80 min postinjection, P = 0.2, n = 4", "outline": "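Rats received live S. aureus Newman (50 μL) in the right triceps and heat-killed bacteria in BHI (50 μL) in the left. After 20–24 h, tracer was given IV and dynamic PET/CT run up to 120 min. Uptake was %ID/cc, with blood taken from the left ventricle (n = 7, mean ± SEM). Ex vivo gamma counting gave %ID/g (n = 6). Groups were compared by two-tailed Mann-Whitney U test.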"}, "S. aureus [4]": {"test_system": "S. aureus", "assay": "Compartment PK model of dynamic 2-[18F]F-PABA PET data", "format": "in vivo, rat", "conditions": "after 2 h, simulation with compartment PK model", "outline": "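Dynamic PET data came from blood and the infected right triceps of S. aureus-infected rats. Specific and nonspecific activities at the sites were then simulated.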"}, "S. aureus [5]": {"test_system": "S. aureus", "format": "in vivo, rat", "conditions": "tracer containing 2 mg 19F-PABA, two hours after injection, ex vivo", "outline": "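Rats carried live S. aureus Newman in the right triceps and heat-killed bacteria in BHI in the left triceps (sterile inflammation). They received 29.6–37 MBq tracer spiked with 2 mg 19F-PABA via the tail vein. At 2 h animals were sacrificed. Organ radioactivity was gamma-counted and bacterial load determined by plating and CFU enumeration.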"}, "MSSA and MRSA": {"test_system": "MSSA and MRSA", "format": "in vivo, rat", "outline": "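Female Sprague-Dawley rats (10 weeks) received 50 μL S. aureus Newman (MSSA) in the right triceps and MRSA ATCC BAA1762 in the left triceps, each at 8 log10 CFU. Oxacillin began 2–4 h after infection: 4 subcutaneous 200 mg/kg doses over 20 h. Tracer was 22.2–44.4 MBq in saline by tail-vein catheter under anesthesia. PET/CT was done 2–4 h after the last dose.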"}, "J774 murine macrophages": {"test_system": "J774 murine macrophages", "assay": "In vitro uptake of 2-[18F]F-PABA by mammalian cells", "format": "cell-based", "outline": "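J774.1 murine macrophages were cultured in RPMI GlutaMAX with 10% heat-inactivated FBS at 37 °C, 5% CO2. Tracer accumulation was gamma-counted in parallel with bacterial strains. At least six replicates were run. Values were expressed as percentage or normalized to total protein (Bradford).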"}, "MSSA": {"test_system": "MSSA", "assay": "Bacterial burden ex vivo", "format": "in vivo, rat", "conditions": "four doses of 200 mg/kg subcutaneously over 20 h; untreated 8.4 ± 0.1"}, "MRSA": {"test_system": "MRSA", "assay": "Bacterial burden ex vivo", "format": "in vivo, rat", "conditions": "four doses of 200 mg/kg subcutaneously over 20 h; untreated 9.0 ± 0.2"}, "[6]": {"conditions": "group not treated with oxacillin"}, "[7]": {"conditions": "oxacillin-treated, four doses of 200 mg/kg"}},
  "note": "Read-outs that look alike come from different tables or passages of the source.",
  "data": [
    {"molecule": "Nc1ccc(C(=O)O)c([18F])c1", "note": "[2-[^18F]F-PABA, 2-[^18F]fluoro-p-aminobenzoic acid]", "values": [
      {"measurement": "accumulation in viable versus heat-killed bacteria", "setting": "S. aureus [1]; S. aureus ATCC 29213", "value": "rapidly accumulated in viable cells but not in heat-killed bacteria"},
      {"measurement": "accumulation in clinical strains", "setting": "S. aureus [1]; four MSSA and six MRSA clinical strains", "value": "accumulates in all the clinical strains tested"},
      {"measurement": "tracer level in infected versus uninfected thighs", "setting": "S. aureus (Newman) [2]; mouse thigh infection", "value": "significantly higher levels of tracer were found in the infected thighs than in uninfected thighs"},
      {"measurement": "elimination", "setting": "S. aureus (Newman) [2]; mouse, PET and ex vivo tissue analysis", "value": "rapidly eliminated mainly through renal clearance"},
      {"measurement": "infected triceps to inflamed triceps ratio", "setting": "S. aureus (Newman) [3]; 60 min", "value": 5.52},
      {"measurement": "infected triceps to inflamed triceps ratio", "setting": "S. aureus (Newman) [3]; 120 min", "value": 7.95},
      {"measurement": "infected triceps to inflamed triceps ratio", "setting": "S. aureus (Newman) [3]; after 10 min", "value": "~2", "unit": "fold"},
      {"measurement": "signal in infected triceps compared to inflamed muscle", "setting": "S. aureus (Newman) [3]; post-mortem ex vivo analysis, %ID/g", "value": "4.30 ± 0.82"},
      {"measurement": "share of total activity at site of infection from specific accumulation", "setting": "S. aureus [4]", "value": "~60", "unit": "%"},
      {"measurement": "ratio of 2-[18F]F-PABA in infected triceps compared to inflamed muscle", "setting": "S. aureus [5]", "value": "9.38 ± 2.43"},
      {"measurement": "PET signal in left triceps (MRSA infection)", "setting": "MSSA and MRSA; [6]", "value": "0.096 ± 0.039", "unit": "%ID/cc"},
      {"measurement": "PET signal in right triceps (MSSA infection)", "setting": "MSSA and MRSA; [6]", "value": "0.087 ± 0.041", "unit": "%ID/cc"},
      {"measurement": "PET signal in left triceps (MRSA infection)", "setting": "MSSA and MRSA; [7]", "value": "0.079 ± 0.036", "unit": "%ID/cc"},
      {"measurement": "PET signal in right triceps (MSSA infection)", "setting": "MSSA and MRSA; [7]", "value": "0.025 ± 0.015", "unit": "%ID/cc"},
      {"measurement": "accumulation in mammalian cells", "setting": "J774 murine macrophages", "value": "not in mammalian cells"}
    ]},
    {"molecule": "Cc1onc(-c2ccccc2)c1C(=O)N[C@@H]1C(=O)N2[C@@H]1SC(C)(C)[C@@H]2C(=O)O", "note": "[oxacillin]", "values": [
      {"measurement": "bacterial burden in right triceps (MSSA infection)", "setting": "MSSA", "value": "6.4 ± 0.4", "unit": "log10 CFU/g"},
      {"measurement": "bacterial burden in left triceps (MRSA infection)", "setting": "MRSA", "value": "8.2 ± 0.3", "unit": "log10 CFU/g"}
    ]},
    {"molecule": "OC[C@H]1OC(O)[C@H]([18F])[C@@H](O)[C@@H]1O", "note": "(stereo partly shown) [[^18F]FDG, [^18F]fluorodeoxyglucose, reference compound]", "values": [
      {"measurement": "PET signal at infection site versus sterile inflammation", "setting": "S. aureus (Newman) [3]", "value": "not significantly different"},
      {"measurement": "PET signal at infection site versus sterile inflammation", "setting": "S. aureus (Newman) [3]; listed as [^18F]F-FDG", "value": "no difference"}
    ]}
  ]
}
